Assay results published in ChEMBL document CHEMBL5380838, “Novel Aryl Sulfonamide Derivatives as NLRP3 Inflammasome Inhibitors for the Potential Treatment of Cancer” (J Med Chem, 2023).
Activity calls are given as the source filed them. The calls are words filed in the database; no cut-off is given here.

Key:
[1] = Tlast in C57BL/6 mouse at 25 mg/kg, ip measured for 0.083 to 24 hrs by LC-MS/MS analysis; assay type: ADME, organism-based; conditions: in vivo, time 0.083-24 hrs
Summary of the method: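 Female C57BL/6 mice, 8 weeks old, 25–30 g, given a single IP dose of 25 mg/kg. Sampling at 5 and 20 min and 1, 2, 3, 6, 8 and 24 h, 3 mice per timepoint; Li-heparin plasma from the cava vein. ACN/MeOH precipitation with diclofenac internal standard, then LC-MS/MS in ESI(−) MRM mode, range 1–2000 ng/mL. Noncompartmental analysis, linear trapezoidal AUC.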

B16-F10 [2] = assay: Effect on total caspase-1 expression in cytosolic luciferase-transfected mouse B16-F10 cells xenografted in C57BL/6 mouse at 25 mg/kg, ip administered thrice weekly measured after 14 days by Western blot analysis; assay type: functional, organism-based; conditions: time 14.0 day
Summary of the method: (§1)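 Tumors from luciferase-expressing B16-F10 grafts in C57BL/6 mice, dosed IP at 25 mg/kg thrice weekly (DMSO controls), were excised at endpoint and homogenized in sucrose/HEPES/IGEPAL lysis buffer. Lysates were western blotted and bands expressed as fold ratio over β-actin (n = 5).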

B16-F10 [3] = assay: Antiproliferative activity against LPS-treated mouse B16-F10 cells co-cultured with mouse peritoneal macrophages assessed as decrease in cell growth at 1 uM incubated for 30 mins followed by ATP stimulation for 1 hr measured after 48 hrs by cell counting method; assay type: functional, cell-based; conditions: time 49.5 hrs
Summary of the method: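 Transwell co-culture (0.4 µm pores), 48 h: peritoneal macrophages from C57BL/6 mice (2 × 10^5, lower well) primed with LPS 1 µg/mL 2 h, then DMSO or compound 1 µM 30 min, then ATP 1 h; B16-F10 cells (2 × 10^3) in upper insert; tumor cells removed after 48 h and counted by image-based cytometer.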

[4] = Metabolic stability in mouse liver microsomes assessed as intrinsic clearance measured per mg protein at 1 uM measured upto 60 mins by LC-MS/MS analysis; assay type: ADME, Microsome; conditions: read-out: CLH
Summary of the method: (§2)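 Pooled human or CD-1 male mouse liver microsomes at 0.5 mg/mL with test compound 1 µM in 50 mM phosphate pH 7.4 and 3 mM MgCl2, preincubated 10 min at 37 °C. Percent parent remaining vs 0 min measured by LC-MS/MS. Cli = k/microsomal conc. × 1000; mean ± SD, n = 2.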

Mus musculus = assay: Antiinflammatory activity in LPS-induced C57BL/6 mouse assessed as reduction in IL-1beta production in plasma at 25 mg/kg, ip pretreated for 30 mins followed by LPS induction measured after 4 hrs by ELISA method; assay type: functional, organism-based; conditions: time 4.5 hrs
Summary of the method: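 C57BL/6 mice given inhibitor 25 mg/kg IP (vehicle DMSO) 30 min before IP LPS 1 mg/kg; after 4 h, peritoneal exudate and blood collected, plasma from centrifugation 1000g 15 min 4 °C; IL-1β measured by ELISA; mean ± SEM of three independent experiments.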

B16-F10 [5] = assay: Antitumor activity against cytosolic luciferase-transfected mouse B16-F10 cells xenografted in C57BL/6 mouse assessed as tumor reduction at 25 mg/kg, ip administered thrice weekly measured after 14 days by bioluminescence assay; assay type: functional, organism-based; conditions: time 14.0 day
Summary of the method: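 Female C57BL/6 mice aged 6–8 weeks inoculated subcutaneously with 1 × 10^6 B16-F10 cells stably expressing cytosolic luciferase. From day 5, IP dosing of 25 mg/kg thrice weekly, DMSO for controls, five mice per group. Imaging after IP D-luciferin 150 mg/kg under 2.5% isoflurane, read after 15 min. Caliper volume = π/6 × a × b². Tumors excised day 14.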

B16-F10 [6] = assay: Effect on pro-IL-1beta expression in cytosolic luciferase-transfected mouse B16-F10 cells xenografted in C57BL/6 mouse at 25 mg/kg, ip administered thrice weekly measured after 14 days by Western blot analysis; assay type: functional, organism-based; conditions: time 14.0 day; summary of the method: as §1
THP-1 [7] = assay: Suppression of IL-1beta processing in LPS-treated human THP-1 cells at 1 to 1000 nM incubated for 30 mins followed by ATP stimulation for 1 hr by ELISA method; assay type: functional, cell-based; conditions: dose 1-1000 nM, time 90.0 min
THP-1 [8] = assay: Suppression of NLRP3 expression in LPS-treated human THP-1 cells at 1 to 1000 nM incubated for 30 mins followed by ATP stimulation for 1 hr […]; assay type: functional, cell-based; conditions: dose 1-1000 nM, time 90.0 min
[9] = Metabolic stability in human liver microsomes assessed as half life measured per mg protein at 1 uM measured upto 60 mins by LC-MS/MS analysis; assay type: ADME, Microsome; summary of the method: as §2
THP-1 [10] = assay: Suppression of caspase-1 p10 expression in LPS-treated human THP-1 cells at 1 to 1000 nM incubated for 30 mins followed by ATP stimulation for 1 hr […]; assay type: functional, cell-based; conditions: dose 1-1000 nM, time 90.0 min

In the case of `CC(C)[C@H](NS(=O)(=O)c1ccc([N+](=O)[O-])cc1)C(=O)Nc1c2c(cc3c1CCC3)CCC2`, the Tlast [1] is reported as 24 h, the Activity (B16-F10 [2]) is reported as “inactive” and the Activity (B16-F10 [3]) is reported as “Active”. For the same compound, the microsomal CLint at 1 µM [4] was 4.8 µL/min/mg, the Activity (Mus musculus) was “Active” and the Activity (B16-F10 [5]) was “Active”. The Activity (B16-F10 [6]) was “inactive”, the Activity (THP-1 [7]) was “Active” and the Activity (THP-1 [8]) was “inactive”. For the same compound, the half-life at 1 µM [9] was 30.5 min and the Activity (THP-1 [10]) was “Active”.
